From ChEMBL document CHEMBL1134489, “Enantioselective syntheses of dopaminergic (R)- and (S)-benzyltetrahydroisoquinolines” (J Med Chem, 2001)
pIC50: −log10 of the molar value.

Key:
[1] = target: Sodium-dependent dopamine transporter (Rattus norvegicus, UniProt P23977); test: Inhibition of [3H]dopamine uptake in rat striatal synaptosomes; format: subcellular, Brain
How it was run: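 Synaptosomes from male Wistar rat striatum (sucrose homogenate, 1000g then 15000g pellet) in oxygenated Krebs-Ringer pH 7.6. Preincubated 5 min with 10 µM pargyline, then 5 min with 2 nM final [3H]dopamine. Stopped by ice-cold dilution and filtration. Retained radioactivity counted by liquid scintillation. IC50 from curves with 4-11 concentrations, 4-6 determinations each.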

D(2) dopamine receptor = D(2) dopamine receptor (Rattus norvegicus, UniProt P61169); test: Inhibition of [3H]-Raclopride binding to the rat striatal membranes; format: cell membranes, Membrane
How it was run: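 Rat striatum homogenized in 50 mM Tris-HCl pH 7.4, washed four times by centrifugation at 20000g, resuspended in Tris with 120 mM NaCl, 5 mM KCl, 1 mM CaCl2, 1 mM MgCl2, 0.1% ascorbic acid. Membranes (200 µg protein) incubated 1 h at 25 °C with 0.5 nM [3H]raclopride plus drug. Nonspecific binding defined with 50 µM apomorphine. Filtration, scintillation counting. IC50 from 4-11 concentrations, 4-6 determinations each.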

D(1A) dopamine receptor = D(1A) dopamine receptor (Rattus norvegicus, UniProt P18901); test: Inhibition of [3H]-SCH- 23390 binding to the rat striatal membranes; format: cell membranes, Membrane
How it was run: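 Striatal membranes washed twice at 20000g, resuspended in Tris with 5 mM MgSO4, 0.5 mM EDTA, 0.02% ascorbic acid, sonicated. Membranes (100 µg protein) incubated 1 h at 25 °C with 0.25 nM [3H]SCH 23390 and test drug. Nonspecific binding defined with 30 µM SK&F 38393. Filtration, then scintillation counting. IC50 from curves of 4-11 concentrations, 4-6 determinations per concentration.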

Chain of D(1A) dopamine receptor (P18901 whole entry): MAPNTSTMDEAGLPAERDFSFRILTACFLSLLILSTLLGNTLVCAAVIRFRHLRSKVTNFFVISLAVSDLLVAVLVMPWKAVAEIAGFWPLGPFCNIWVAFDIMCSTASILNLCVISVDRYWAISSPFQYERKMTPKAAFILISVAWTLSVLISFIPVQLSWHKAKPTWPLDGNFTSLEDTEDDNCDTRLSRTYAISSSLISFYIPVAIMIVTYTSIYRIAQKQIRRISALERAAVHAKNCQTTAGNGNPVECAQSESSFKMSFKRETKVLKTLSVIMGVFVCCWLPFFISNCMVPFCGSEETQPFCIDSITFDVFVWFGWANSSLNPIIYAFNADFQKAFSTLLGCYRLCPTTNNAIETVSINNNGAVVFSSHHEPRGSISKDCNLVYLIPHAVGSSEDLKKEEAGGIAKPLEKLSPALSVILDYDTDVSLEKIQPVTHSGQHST
Chain of D(2) dopamine receptor (P61169 whole entry): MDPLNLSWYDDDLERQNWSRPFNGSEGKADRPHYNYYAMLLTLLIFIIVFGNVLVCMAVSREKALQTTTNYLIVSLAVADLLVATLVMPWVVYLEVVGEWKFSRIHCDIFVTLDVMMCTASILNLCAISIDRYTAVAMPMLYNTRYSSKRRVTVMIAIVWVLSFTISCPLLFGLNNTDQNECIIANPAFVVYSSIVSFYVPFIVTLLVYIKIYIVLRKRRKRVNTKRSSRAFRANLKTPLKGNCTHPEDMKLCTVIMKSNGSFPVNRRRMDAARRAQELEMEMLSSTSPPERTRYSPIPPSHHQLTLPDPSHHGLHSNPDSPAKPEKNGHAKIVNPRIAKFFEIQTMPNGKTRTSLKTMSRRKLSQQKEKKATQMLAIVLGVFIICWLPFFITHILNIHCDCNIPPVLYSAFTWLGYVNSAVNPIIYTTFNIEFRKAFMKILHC
Chain of Sodium-dependent dopamine transporter (P23977 whole entry): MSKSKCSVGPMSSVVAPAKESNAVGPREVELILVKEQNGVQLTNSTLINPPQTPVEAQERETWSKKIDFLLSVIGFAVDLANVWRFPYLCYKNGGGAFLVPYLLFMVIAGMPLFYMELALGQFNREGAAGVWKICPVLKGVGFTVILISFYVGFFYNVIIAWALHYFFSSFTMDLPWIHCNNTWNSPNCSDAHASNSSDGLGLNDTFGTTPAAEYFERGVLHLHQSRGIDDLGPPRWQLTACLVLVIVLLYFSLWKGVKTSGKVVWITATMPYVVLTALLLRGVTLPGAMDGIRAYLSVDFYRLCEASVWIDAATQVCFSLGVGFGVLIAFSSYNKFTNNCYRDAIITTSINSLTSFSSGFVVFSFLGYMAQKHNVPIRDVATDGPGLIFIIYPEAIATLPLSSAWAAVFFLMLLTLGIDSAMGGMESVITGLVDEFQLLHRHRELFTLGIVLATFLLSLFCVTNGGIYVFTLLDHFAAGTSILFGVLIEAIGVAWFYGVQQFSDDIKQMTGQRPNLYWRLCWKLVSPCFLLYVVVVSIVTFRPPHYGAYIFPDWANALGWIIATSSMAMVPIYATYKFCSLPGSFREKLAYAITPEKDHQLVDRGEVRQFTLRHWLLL

SMILES	pIC50 [1]	pIC50 (D(2) dopamine receptor)	pIC50 (D(1A) dopamine receptor)
c1ccc(C[C@H]2NCCc3cc4c(cc32)OCO4)cc1	5.17	4.27	< 4.00
CCCN1CCc2cc(O)c(O)cc2[C@@H]1Cc1ccccc1	4.19	4.83	4.78
c1ccc(C[C@@H]2NCCc3cc4c(cc32)OCO4)cc1	5.44	5.40	4.62

Results, then the molecule that gave them:

pIC50 [1]	pIC50 (D(2) dopamine receptor)	pIC50 (D(1A) dopamine receptor)	SMILES
4.36	< 4.00	< 4.00	CCCN1CCc2cc3c(cc2[C@H]1Cc1ccccc1)OCO3
4.69	4.66	4.28	CCCN1CCc2cc3c(cc2[C@@H]1Cc1ccccc1)OCO3
4.04	4.21	< 4.00	CCCN1CCc2cc(O)c(O)cc2[C@H]1Cc1ccccc1
